# From ChEMBL document CHEMBL2021927, “Synthesis and evaluation of the cytotoxicities of tetraindoles: observation that the 5-hydroxy tetraindole (SK228) induces G₂ arrest and apoptosis in human breast cancer cells” (J Med Chem, 2012)
# Columns and labels:
# MCF7 [1] = test: Growth inhibition of human MCF7 cells at 20 uM after 48 hrs by MTT assay; format: functional; conditions: MCF7, 48 h, read-out: GI
# Method in brief: (§1)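 MTT viability assay with 48 h exposure at a single 20 μM concentration. Result given as percent inhibition of cell growth; n = 3.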
# MCF7 [2] = test: Growth inhibition of human MCF7 cells after 48 hrs by MTT assay; format: functional, cell-based; conditions: MCF7, 48 h
# MDA-MB-231 [3] = test: Growth inhibition of human MDA-MB-231 cells after 48 hrs by MTT assay; format: functional, cell-based; conditions: MDA-MB-231, 48 h
# MDA-MB-231 [4] = test: Growth inhibition of human MDA-MB-231 cells at 20 uM after 48 hrs by MTT assay; format: functional; conditions: MDA-MB-231, 48 h, read-out: GI; method in brief: as §1
IC50 (MCF7 [2]) [µM],IC50 (MDA-MB-231 [3]) [µM],SMILES,inhibition of growth at 20 µM (MCF7 [1]) [%],inhibition of growth at 20 µM (MDA-MB-231 [4]) [%]
> 20,24.3,c1cc(C(c2c[nH]c3ccccc23)c2c[nH]c3ccccc23)cc(C(c2c[nH]c3ccccc23)c2c[nH]c3ccccc23)c1,32,–
50,10,c1ccc2c(Cc3c[nH]c4ccccc34)c[nH]c2c1 [ARUNDINE],–,–
17.8,> 20,Oc1ccc2[nH]cc(C(c3cccc(C(c4c[nH]c5ccc(O)cc45)c4c[nH]c5ccc(O)cc45)c3)c3c[nH]c4ccc(O)cc34)c2c1,–,0
19.8,20.1,c1ccc2c(C3CCCC(c4c[nH]c5ccccc45)(c4c[nH]c5ccccc45)C3)c[nH]c2c1 (stereo not drawn),–,–
> 20,> 20,Brc1ccc2[nH]cc(C(c3ccc(C(c4c[nH]c5ccc(Br)cc45)c4c[nH]c5ccc(Br)cc45)cc3)c3c[nH]c4ccc(Br)cc34)c2c1,25,5
6.3,7.8,Oc1ccc2[nH]cc(C(c3ccc(C(c4c[nH]c5ccc(O)cc45)c4c[nH]c5ccc(O)cc45)cc3)c3c[nH]c4ccccc34)c2c1 (stereo not drawn),–,–
12.6,13.9,Oc1ccc2[nH]cc(C(c3ccc(C(c4c[nH]c5ccccc45)c4c[nH]c5ccccc45)cc3)c3c[nH]c4ccccc34)c2c1 (stereo not drawn),–,–
9.5,> 20,N#Cc1ccc2[nH]cc(C(c3ccc(C(c4c[nH]c5ccc(C#N)cc45)c4c[nH]c5ccc(C#N)cc45)cc3)c3c[nH]c4ccc(C#N)cc34)c2c1,–,8
1.3,1,c1ccc2c3c([nH]c2c1)Cc1c([nH]c2ccccc12)Cc1c([nH]c2ccccc12)Cc1c([nH]c2ccccc12)C3,–,–
> 20,> 20,Oc1ccc2[nH]cc(C(c3ccc(C(c4c[nH]c5ccccc45)c4c[nH]c5ccccc45)cc3)c3c[nH]c4ccc(O)cc34)c2c1,23,36
> 20,> 20,c1ccc(C(c2c[nH]c3ccccc23)c2c[nH]c3ccccc23)c(Oc2ccccc2C(c2c[nH]c3ccccc23)c2c[nH]c3ccccc23)c1,48,8
> 20,> 20,Brc1ccc2[nH]cc(C(c3ccc(C(c4c[nH]c5ccccc45)c4c[nH]c5ccccc45)cc3)c3c[nH]c4ccc(Br)cc34)c2c1,17,8
> 20,> 20,c1ccc2c(C(c3ccc(C(c4c[nH]c5ccccc45)c4c[nH]c5ccccc45)s3)c3c[nH]c4ccccc34)c[nH]c2c1,34,36
> 20,> 20,COc1ccc2[nH]cc(C(c3ccc(C(c4c[nH]c5ccc(OC)cc45)c4c[nH]c5ccc(OC)cc45)cc3)c3c[nH]c4ccc(OC)cc34)c2c1,43,3
> 20,> 20,Oc1ccc2c(C(c3ccc(C(c4c[nH]c5cc(O)ccc45)c4c[nH]c5cc(O)ccc45)cc3)c3c[nH]c4cc(O)ccc34)c[nH]c2c1,0,16
> 20,> 20,Nc1ccc2[nH]cc(C(c3ccc(C(c4c[nH]c5ccc(N)cc45)c4c[nH]c5ccc(N)cc45)cc3)c3c[nH]c4ccc(N)cc34)c2c1,25,35
16.1,9.8,c1ccc2c(C(c3ccc(C(c4c[nH]c5ccccc45)c4c[nH]c5ccccc45)cc3)c3c[nH]c4ccccc34)c[nH]c2c1,–,–
